From ChEMBL document CHEMBL1153988 (J Med Chem, 2009) come the findings set out here.

Molecules are shown by their SMILES. The source made the active and inactive calls. The calls are words filed in the database; no cut-off is given here.

Series [1] relates to Rattus norvegicus. Nature of the series: Anticonvulsant activity in albino Sprague-Dawley rat assessed as protection against scMet-induced seizures at 50 mg/kg, po after 2 hrs. Type of series: functional. The procedure, abridged: (§1)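 Male Sprague-Dawley albino rats (100-150 g) were given the compound orally as a suspension in 0.5% methylcellulose. Seizures were induced by subcutaneous pentylenetetrazol, dissolved in 0.9% saline as a 2.82% solution. The read-out was animals protected over animals tested.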

Series [2] has as its system Mus musculus. The experiment in a line: Anticonvulsant activity in CF1 albino mouse assessed as protection against scMet-induced seizures at 30 mg/kg, ip after 0.5 hrs. Type of series: functional, organism-based. Set-up: dose 30 mg/kg. The procedure, abridged:
(§2)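 Adult male CF no. 1 albino mice (18-25 g) dosed intraperitoneally with compound suspended in 0.5% methylcellulose (0.01 mL/g). Convulsant challenge given subcutaneously as a 0.85% pentylenetetrazol solution in 0.9% saline. Read-out is animals protected over animals tested, with neurotoxicity scored in parallel.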

In series [3] the test system is Rattus norvegicus. The experiment in a line: Anticonvulsant activity in albino Sprague-Dawley rat assessed as protection against scMet-induced seizures at 50 mg/kg, po after 30 mins. It is filed as functional. In outline: as §1
Series [4] deals with Mus musculus. The experiment in a line: Anticonvulsant activity in CF1 albino mouse assessed as protection against maximal electroshock-induced seizures at 300 mg/kg, ip after 4 hrs. Type of series: functional, organism-based. Set-up: dose 300 mg/kg. In outline: (§3)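 Adult male CF no. 1 albino mice (18-25 g). Test compound suspended in 0.5% methylcellulose and given intraperitoneally at 0.01 mL/g body weight. Maximal electroshock challenge at the stated time. Read-out is the number of animals protected over the number tested; neurotoxicity is scored in parallel.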

Series [5] concerns Rattus norvegicus. The experiment in a line: Anticonvulsant activity in albino Sprague-Dawley rat assessed as protection against maximal electroshock-induced seizures at 50 mg/kg, po after 1 hr. Type of series: functional. The procedure, abridged:
(§4)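 Adult male Sprague-Dawley albino rats (100-150 g) dosed orally with compound suspended in 0.5% methylcellulose (0.04 mL per 10 g). Maximal electroshock challenge at the stated time. Protection is scored in 25% steps as the fraction of animals protected, with neurotoxicity recorded in parallel.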

Series [6] concerns Mus musculus. The experiment in a line: Neurotoxicity in CF1 albino mouse at 300 mg/kg, ip after 0.5 hrs. It is filed as toxicity, organism-based. More on the design: dose 300 mg/kg, route intraperitoneal. The following applies: in vivo. In outline: (§5)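 Male CF no. 1 albino mice (18-25 g) received a single ip dose as a suspension in 0.5% methylcellulose. The read-out was the number of animals showing neurotoxicity (minimal motor impairment) over the number tested.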

For series [7], the system named is Mus musculus. Nature of the series: Neurotoxicity in CF1 albino mouse at 100 mg/kg, ip after 4 hrs. The following applies: in vivo. It is filed as toxicity, organism-based. More on the design: dose 100 mg/kg, route intraperitoneal. The procedure, abridged:
as §5

Series [8] deals with Mus musculus. The experiment in a line: Anticonvulsant activity in CF1 albino mouse assessed as protection against scMet-induced seizures at 100 mg/kg, ip after 0.5 hrs. It is filed as functional, organism-based. More on the design: dose 100 mg/kg. In outline: as §2
Series [9] has as its system Rattus norvegicus. Nature of the series: Anticonvulsant activity in albino Sprague-Dawley rat assessed as protection against scMet-induced seizures at 50 mg/kg, po after 1 hr. It is filed as functional. The procedure, abridged: as §1
For series [10], the system named is Rattus norvegicus. The experiment in a line: Anticonvulsant activity in albino Sprague-Dawley rat assessed as protection against maximal electroshock-induced seizures at 50 mg/kg, po after 15 mins. It is filed as functional. The procedure, abridged:
as §4
Background: Protection in the maximal electroshock model is a classic sign of anticonvulsant action.

In series [11] the test system is Rattus norvegicus. The experiment in a line: Anticonvulsant activity in albino Sprague-Dawley rat assessed as protection against maximal electroshock-induced seizures at 50 mg/kg, po after 4 hrs. Set-up: dose 50 mg/kg. Type of series: functional, organism-based. In outline: as §4
In series [12] the test system is Mus musculus. Nature of the series: Anticonvulsant activity in CF1 albino mouse assessed as protection against maximal electroshock-induced seizures at 30 mg/kg, ip after 0.5 hrs. Type of series: functional, organism-based. Set-up: dose 30 mg/kg. The procedure, abridged: as §3
Series [13] relates to Rattus norvegicus. The experiment in a line: Anticonvulsant activity in albino Sprague-Dawley rat assessed as protection against maximal electroshock-induced seizures at 50 mg/kg, po after 30 mins. Type of series: functional. In outline: as §4
The test system of series [14] is Mus musculus. The experiment in a line: Neurotoxicity in CF1 albino mouse at 30 mg/kg, ip after 0.5 hrs. The following applies: in vivo. Set-up: dose 30 mg/kg, route intraperitoneal. It is filed as toxicity, organism-based. In outline: as §5
Series [15] concerns Mus musculus. Nature of the series: Anticonvulsant activity in CF1 albino mouse assessed as protection against scMet-induced seizures at 300 mg/kg, ip after 0.5 hrs. It is filed as functional, organism-based. More on the design: dose 300 mg/kg. The procedure, abridged: as §2
Series [16] concerns Mus musculus. Nature of the series: Anticonvulsant activity in CF1 albino mouse assessed as protection against scMet-induced seizures at 30 mg/kg, ip after 4 hrs. Type of series: functional, organism-based. More on the design: dose 30 mg/kg. In outline:
as §2

Series [17] has as its system Mus musculus. Nature of the series: Anticonvulsant activity in CF1 albino mouse assessed as protection against maximal electroshock-induced seizures at 100 mg/kg, ip after 4 hrs. It is filed as functional, organism-based. Set-up: dose 100 mg/kg. In outline: as §3
For series [18], the system named is Rattus norvegicus. The experiment in a line: Neurotoxicity in albino Sprague-Dawley rat at 50 mg/kg, po. It is filed as toxicity, organism-based. Set-up: dose 50 mg/kg, route oral. The following applies: in vivo. In outline:
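Neurotoxicity was scored in male Sprague-Dawley albino rats (100-150 g) dosed orally with a suspension in 0.5% methylcellulose. The read-out was the fraction of animals showing neurotoxicity (minimal motor impairment).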

Series [19] has as its system Mus musculus. The experiment in a line: Anticonvulsant activity in CF1 albino mouse assessed as protection against maximal electroshock-induced seizures at 100 mg/kg, ip after 0.5 hrs. Type of series: functional, organism-based. Set-up: dose 100 mg/kg. In outline:
as §3

For series [20], the system named is Mus musculus. Nature of the series: Anticonvulsant activity in CF1 albino mouse assessed as protection against scMet-induced seizures at 100 mg/kg, ip after 4 hrs. Type of series: functional, organism-based. Set-up: dose 100 mg/kg. In outline:
as §2

Series [21] has as its system Rattus norvegicus. Nature of the series: Anticonvulsant activity in albino Sprague-Dawley rat assessed as protection against scMet-induced seizures at 50 mg/kg, po after 4 hrs. It is filed as functional. The procedure, abridged:
as §1

Series [22] deals with Mus musculus. The experiment in a line: Neurotoxicity in CF1 albino mouse at 30 mg/kg, ip after 4 hrs. Type of series: toxicity, organism-based. Set-up: dose 30 mg/kg, route intraperitoneal. The following applies: in vivo. In outline:
as §5

For series [23], the system named is Mus musculus. The experiment in a line: Anticonvulsant activity in CF1 albino mouse assessed as protection against maximal electroshock-induced seizures at 30 mg/kg, ip after 4 hrs. Type of series: functional, organism-based. Set-up: dose 30 mg/kg. In outline:
as §3

In series [24] the test system is Mus musculus. Nature of the series: Anticonvulsant activity in CF1 albino mouse assessed as protection against maximal electroshock-induced seizures at 300 mg/kg, ip after 0.5 hrs. It is filed as functional, organism-based. More on the design: dose 300 mg/kg. In outline: as §3
For series [25], the system named is Rattus norvegicus. The experiment in a line: Anticonvulsant activity in albino Sprague-Dawley rat assessed as protection against maximal electroshock-induced seizures at 50 mg/kg, po after 2 hrs. Type of series: functional. The procedure, abridged: as §4
Series [26] deals with Mus musculus. Nature of the series: Anticonvulsant activity in CF1 albino mouse assessed as protection against scMet-induced seizures at 300 mg/kg, ip after 4 hrs. Type of series: functional, organism-based. Set-up: dose 300 mg/kg. In outline: as §2
The subject of series [27] is Mus musculus. Nature of the series: Neurotoxicity in CF1 albino mouse at 300 mg/kg, ip after 4 hrs. More on the design: dose 300 mg/kg, route intraperitoneal. It is filed as toxicity, organism-based. The following applies: in vivo. In outline:
as §5

Series [28] deals with Rattus norvegicus. The experiment in a line: Anticonvulsant activity in albino Sprague-Dawley rat assessed as protection against scMet-induced seizures at 50 mg/kg, po after 15 mins. It is filed as functional. In outline:
as §1

Series [29] has as its system Mus musculus. The experiment in a line: Anticonvulsant activity in ip dosed CF1 albino mouse assessed as protection against 32 mA current-induced seizure by 6Hz psychomotor seizure test. It is filed as functional. The procedure, abridged:
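In the 6 Hz psychomotor seizure test, male CF no. 1 albino mice (18-25 g) received the compound ip in 0.5% methylcellulose. Stimulation was at 32 or 44 mA. Doses were varied to give 3-4 points between 0% and 100% protection, and ED50 with 95% confidence interval came from probit analysis.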

The test system of series [30] is Mus musculus. The experiment in a line: Neurotoxicity in CF1 albino mouse at 100 mg/kg, ip after 0.5 hrs. It is filed as toxicity, organism-based. More on the design: dose 100 mg/kg, route intraperitoneal. The following applies: in vivo. The procedure, abridged:
as §5

On to `CC1(C)C(C)(C)C1(F)C(=O)O`, for which the outcome in the series on Rattus norvegicus [1], with Rattus norvegicus [3], in the series on Rattus norvegicus [5], with Rattus norvegicus [9], in the series with Rattus norvegicus [10] and in the series with Rattus norvegicus [11] was inactive. In addition, the result in the series on Rattus norvegicus [13], in the series on Rattus norvegicus [21] and in the series with Rattus norvegicus [25] was inactive. The Activity result in the series on Mus musculus [2] is “Non-toxic”; in the series with Mus musculus [4], “Non-toxic”; with Mus musculus [6], “Toxic”; in the series on Mus musculus [7], “Non-toxic”; with Mus musculus [8] it was “Non-toxic”; with Mus musculus [12] it was “Non-toxic”. Further, the Activity entry was “Non-toxic” with Mus musculus [14]; “Toxic” in the series with Mus musculus [15]; “Non-toxic” with Mus musculus [16]; “Non-toxic” in the series with Mus musculus [17]; “Not Active” in the series with Rattus norvegicus [18]; “Non-toxic” in the series on Mus musculus [19]. Also, the Activity entry in the series on Mus musculus [20], in the series on Mus musculus [22], in the series on Mus musculus [23], in the series on Mus musculus [24], in the series with Mus musculus [26] and with Mus musculus [27] was “Non-toxic” each time.
For `CNC(=O)C1(F)C(C)(C)C1(C)C`, the outcome with Rattus norvegicus [1], in the series on Rattus norvegicus [3], in the series with Rattus norvegicus [9], in the series with Rattus norvegicus [28] and in the series on Rattus norvegicus [21] was inactive. Further, the Activity result with Mus musculus [2] was “Non-toxic”; in the series with Mus musculus [4], “Non-toxic”; with Mus musculus [6], “Toxic”; with Mus musculus [7] it was “Non-toxic”; in the series on Mus musculus [8], “Toxic”; with Mus musculus [12], “Non-toxic”. Also, the Activity entry is “Non-toxic” in the series with Mus musculus [15]; “Non-toxic” in the series with Mus musculus [16]; “Non-toxic” in the series on Mus musculus [17]; 100% in the series with Rattus norvegicus [18]; “Non-toxic” in the series with Mus musculus [19]; “Non-toxic” in the series with Mus musculus [20]. For the same compound, the Activity entry in the series with Mus musculus [23] is “Non-toxic”; in the series on Mus musculus [24], “Toxic”; with Mus musculus [26], “Non-toxic”; with Mus musculus [27], “Non-toxic”.
With `CC[C@H](C(N)=O)N1CCCC1=O`, the 50% effective dose (ED50) in the series with Mus musculus [29] came to 19 mg/kg.
Take `CC1(C)C(C)(C)C1(C)C(=O)O`: the result with Rattus norvegicus [1], in the series with Rattus norvegicus [3], in the series on Rattus norvegicus [5], in the series with Rattus norvegicus [9], with Rattus norvegicus [10] and with Rattus norvegicus [11] was inactive. In addition, the outcome with Rattus norvegicus [28], in the series with Rattus norvegicus [13] and with Rattus norvegicus [25] was inactive. Besides, the Activity result with Mus musculus [2], with Mus musculus [4], with Mus musculus [7], in the series with Mus musculus [8], with Mus musculus [12] and in the series with Mus musculus [14] was “Non-toxic” each time. Also, the Activity result was “Non-toxic” in the series on Mus musculus [15]; “Non-toxic” with Mus musculus [16]; “Non-toxic” in the series on Mus musculus [17]; “Not Active” in the series on Rattus norvegicus [18]; “Non-toxic” with Mus musculus [19]; “Non-toxic” with Mus musculus [20]. In addition, the Activity in the series on Rattus norvegicus [21] is 25%; in the series with Mus musculus [22] it was “Non-toxic”; with Mus musculus [23], “Non-toxic”; in the series on Mus musculus [24] it was “Toxic”; in the series with Mus musculus [30], “Non-toxic”; in the series on Mus musculus [26], “Non-toxic”. The Activity entry in the series with Mus musculus [27] is on record as “Non-toxic”.

In general, ED50 refers to the dose at which the effect has come halfway, by size or by number of responders.
